Reference: ChEMBL document CHEMBL3259537, “Design of a truncated cardiotoxin-I analogue with potent insulinotropic activity” (J Med Chem, 2014)
Active and inactive are the calls of the source. The calls are words filed in the database; no cut-off is given here.

Legend:
INS-1E [1] = test: Inhibition of [86]-Rb+-efflux in rat INS-1E cells at 10^8 to 10'6 M incubated for 30 mins followed by high-phosphate buffer addition by scintillation counting analysis; type: functional, cell-based; settings: in the assay text read “high-potassium” for “high-phosphate”
In short: (§1)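 INS-1E cells (2×10^5/well) were loaded overnight at 37 °C with 86RbCl (0.02 µCi/mL) in medium. They were then incubated 30 min at 37 °C in low-K buffer (4.6 mM KCl, pH 7.4) ± peptide, switched to high-K buffer (140 mM KCl) ± peptide, and efflux was followed over time by scintillation counting. Efflux is % of total 86Rb+ (medium plus cells); IC50 values are from three independent experiments in triplicate.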

Aorta = test: Induction of rat aortic ring contraction at 10'5 M; type: functional, tissue-based
INS-1E [2] = test: Insulinotropic activity in rat INS-1E cells assessed as insulin exocytosis after 2 hrs by RIA in presence of Ca2+ channel blocker nifedipine; type: functional, cell-based
In short: (§2)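 INS-1E cells (2×10^5/well) were seeded 2 days before use. They were starved 2 h in glucose-free KRBH with 0.1% BSA, washed, and held another 30 min at 37 °C. Cells were then incubated 2 h at 37 °C with peptide, with 20 mM glucose or without glucose. Secreted insulin in the medium was measured by RIA against a rat insulin standard.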

INS-1E [3] = test: Effect on NGF-induced intracellular calcium release in rat INS-1E cells at 10^-8 to 10^-5 M by fluorescence assay; type: functional, cell-based
INS-1E [4] = test: Effect on NGF-induced intracellular calcium release in rat INS-1E cells at 10^-9 M by fluorescence assay; type: functional, cell-based
INS-1E [5] = test: Insulinotropic activity in rat INS-1E cells assessed as insulin exocytosis after 2 hrs by RIA in presence of adenylyl cyclase inhibitor 2',5'-dideoxy-adenosine; type: functional, cell-based
In short: (§3)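 INS-1E cells (2×10^5/well) were pretreated 30 min with H89 (40 μM) or 2',5'-dideoxyadenosine (50 μM). They were then starved 2 h plus 30 min in glucose-free KRBH/0.1% BSA and incubated 2 h at 37 °C with peptide ± 20 mM glucose. Insulin in the medium was quantified by RIA against a rat insulin standard.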

INS-1E [6] = test: Inhibition of [86]-Rb+-efflux in rat INS-1E cells incubated for 30 mins followed by high-phosphate buffer addition by scintillation counting analysis; type: functional, cell-based; settings: in the assay text read “high-potassium” for “high-phosphate”; in short: as §1
INS-1E [7] = test: Insulinotropic activity in rat INS-1E cells assessed as insulin exocytosis after 2 hrs by RIA in presence of K-ATP channel opener diazoxide; type: functional, cell-based; in short: as §2
INS-1E [8] = test: Insulinotropic activity in rat INS-1E cells assessed as insulin exocytosis at 10^-6 M after 2 hrs by RIA; type: functional, cell-based; in short: as §2
INS-1E [9] = test: Insulinotropic activity in rat INS-1E cells assessed as insulin exocytosis after 2 hrs by RIA in presence of ATP depletor 2-deoxy-D-glucose; type: functional, cell-based; in short: as §2
INS-1E [10] = test: Insulinotropic activity in rat INS-1E cells assessed as insulin exocytosis after 2 hrs by RIA in presence of PKA inhibitor H89; type: functional, cell-based; in short: as §3
[11] = Cytotoxicity against rat INS-1E cells by LDH assay; type: cell-based
In short: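 INS-1E cells were seeded at 2×10^4 cells/well and grown 24 h at 37 °C, then exposed to increasing peptide concentrations in serum-free medium. LDH released into the medium from dead cells was measured with a commercial kit and expressed as % of maximum LDH release after cell lysis.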

INS-1E [12] = test: Induction of intracellular calcium release in rat INS-1E cells at 10^-6 M by fluorescence assay; type: functional, cell-based
In short: (§4)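 INS-1E cells were harvested by scraping (5×10^5 cells/mL) and loaded 30 min at 37 °C with 4 μM Fura-2-AM plus 2.5 mM probenecid in KRBH (10 mM glucose, pH 7.4). After washing, 20000 cells/well were read immediately after peptide addition (10^-12–10^-5 M range) at excitation 340/380 nm, emission 495 nm. [Ca2+]i was calculated by the Grynkiewicz equation (Kd 225 nM).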

INS-1E [13] = test: Insulinotropic activity in rat INS-1E cells assessed as insulin exocytosis after 2 hrs by RIA in presence of glucose; type: functional, cell-based; in short: as §2
[14] = Induction of intracellular calcium release in rat INS-1E cells by fluorescence assay; type: functional, cell-based; in short: as §4

EC50 [14] [nM] | Compound | inhibition (INS-1E [1]) | Activity (Aorta) | Activity (INS-1E [2]) | Activity (INS-1E [3]) | Activity (INS-1E [4]) | Activity (INS-1E [5]) | Activity (INS-1E [6]) | Activity (INS-1E [7]) | Activity (INS-1E [8]) | Activity (INS-1E [9]) | Activity (INS-1E [10]) | Activity [11] | Activity (INS-1E [12]) | Activity (INS-1E [13])
– | CN(CCc1ccc(Cl)c(Cl)c1)CC(O)COc1ccc(NS(C)(=O)=O)cc1 (stereo unspecified) | Active | – | – | – | – | – | – | – | – | – | – | – | – | –
– | CC(C)C[C@@H]1NC(=O)[C@H](CO)NC(=O)[C@H](CC(N)=O)NC(=O)[C@H](CCCCN)NC(=O)[C@@H]2CCCN2C(=O)[C@@H](NC(=O)[C@@H](N)C(C)C)CSSC[C@@H](C(=O)N[C@H]2CSSC[C@H](C(=O)N[C@@H](CC(N)=O)C(=O)O)NC(=O)[C@H](CCCNC(=N)N)NC(=O)[C@H](CC(=O)O)NC(=O)[C@H]([C@@H](C)O)NC(=O)[C@H](CC(N)=O)NC2=O)NC(=O)[C@H](CCCCN)NC(=O)[C@H](Cc2ccc(O)cc2)NC(=O)[C@H](CCCCN)NC(=O)[C@H](C(C)C)NC(=O)[C@H](CC(C)C)NC1=O | – | inactive | inactive | Active | inactive | Dose-dependent effect | Dose-dependent effect | Active | Active | Active | Dose-dependent effect | Non-toxic | Active | Dose-dependent effect
2.14 | CC(C)C[C@@H]1NC(=O)[C@H](CO)NC(=O)[C@H](CC(N)=O)NC(=O)[C@H](CCCCN)NC(=O)[C@@H]2CCCN2C(=O)[C@@H](NC(=O)[C@@H](N)C(C)C)CSSC[C@@H](C(=O)N[C@H]2CSSC[C@H](C(=O)N[C@@H](CC(N)=O)C(=O)O)NC(=O)[C@H](CCCNC(=N)N)NC(=O)[C@H](CC(=O)O)NC(=O)[C@H]([C@@H](C)O)NC(=O)[C@H](CC(N)=O)NC2=O)NC(=O)[C@H](C(C)C)NC(=O)[C@H](Cc2ccc(O)cc2)NC(=O)[C@H](CCCCN)NC(=O)[C@H](C(C)C)NC(=O)[C@H](CC(C)C)NC1=O | – | – | – | – | – | – | – | – | – | – | – | Non-toxic | – | –
